Measured values as given in ChEMBL document CHEMBL2146426, “Antitubercular nitrofuran isoxazolines with improved pharmacokinetic properties” (Bioorg Med Chem, 2012).
Values after ≈ are worked out from the molar mass of the structure shown.

What was measured:
Enterococcus faecalis = assay: Antibacterial activity against Enterococcus faecalis ATCC 3186 after overnight incubation by microbroth dilution technique; assay type: functional
Procedure, shortened: (§1)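 Two-fold serial broth dilutions per CLSI; inoculum about 10^5 CFU/mL; top final drug concentration 200 µg/mL; incubated aerobically overnight at 37°C. MIC read visually as the lowest concentration with no visible growth.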

[1] = Plasma protein binding in mouse at 10 uM after 4 hrs by LC/MS analysis; assay type: ADME, cell-free; settings: read-out: PPB (converted)
Procedure, shortened: (§2)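 Compound at 10 µM (0.1% DMSO) in mouse or human plasma. Rapid equilibrium dialysis (MWCO 8K) against DPBS pH 7.4, 4 h at 37°C with orbital shaking. Both chambers matrix-matched, precipitated with acetonitrile containing warfarin internal standard, quantified by LC–MS. %Free = buffer/plasma × 100; %Bound = 100 − %Free.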

[2] = Apparent permeability of the compound from apical to basal side of human Caco2 cells at 50 umol/L after 2 hrs by UPLC/MS analysis; assay type: ADME, cell-based; settings: Caco-2
Procedure, shortened: (§3)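 Caco-2 monolayers grown 7 days on Transwell inserts, washed with HBSS/HEPES pH 7.4. Compound at 50 µmol/L added apically or basolaterally, then 2 h at 37°C. Receiver side sampled and quantified by UPLC/MS. Papp = (dQ/dt)/(A×C0), triplicates.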

[3] = Apparent permeability of the compound from basal to apical side of human Caco2 cells at 50 umol/L after 2 hrs by UPLC/MS analysis; assay type: ADME, cell-based; settings: Caco-2; procedure, shortened: as §3
[4] = Half life in mouse liver microsomes; assay type: ADME, Microsome
Procedure, shortened: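 Mouse liver microsomes at 0.6381 mg/mL protein in 0.1 M potassium phosphate pH 7.4 with EDTA. Reaction started with NADPH regenerating system at 37°C; six time points including 0, triplicate wells. Quenched in cold acetonitrile with warfarin internal standard, analysed by LC–MS. Half-life from a first-order least-squares fit.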

[5] = Half life in human liver microsomes; assay type: ADME, Microsome
[6] = Plasma protein binding in human at 10 uM after 4 hrs by LC/MS analysis; assay type: ADME, cell-free; settings: read-out: PPB (converted); procedure, shortened: as §2
Bacillus subtilis = assay: Antibacterial activity against Bacillus subtilis ATCC 23857 after overnight incubation by microbroth dilution technique; assay type: functional
Procedure, shortened: (§4)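 Non-mycobacterial strains: two-fold serial dilutions in broth by CLSI microbroth dilution. Inoculum about 10^5 cfu/mL; top final drug concentration 200 µg/mL. Aerobic incubation at 37°C overnight. MIC read visually as the lowest concentration with no visible growth.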

Bacillus anthracis = assay: Antibacterial activity against Bacillus anthracis Sterne 34F2 after overnight incubation by microbroth dilution technique; assay type: functional; procedure, shortened: as §4
Streptococcus pyogenes = assay: Antibacterial activity against Streptococcus pyogenes ATCC 700294 after overnight incubation by microbroth dilution technique; assay type: functional; procedure, shortened: as §1
Staphylococcus aureus = assay: Antibacterial activity against Staphylococcus aureus ATCC 29213 after overnight incubation by microbroth dilution technique; assay type: functional; procedure, shortened: as §1
[7] = Solubility of the compound at pH 7.4 after 18 hrs by UV spectrometry; assay type: physicochemical; settings: buffer, pH 7.4
Procedure, shortened: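 10 mM DMSO stocks diluted 100-fold in system solution buffer pH 7.4 and held 18 h at room temperature. Filtered, diluted 1:1 with isopropanol and measured by UV (230–500 nm). Compared against a 600-fold diluted reference in buffer/isopropanol. Triplicates.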

Streptococcus pneumoniae = assay: Antibacterial activity against Streptococcus pneumoniae DAW27 after overnight incubation by microbroth dilution technique; assay type: functional; procedure, shortened: as §1
Escherichia coli = assay: Antibacterial activity against Escherichia coli K12 after overnight incubation by microbroth dilution technique; assay type: functional; settings: K-12; procedure, shortened: as §4
[8] = Volume of distribution in rat; assay type: ADME, organism-based; settings: in vivo
Procedure, shortened: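 Plasma concentration–time data from rats (n=5) after IV 10 mg/kg or oral 100 mg/kg. Samples taken 0.25–48 h and measured by LC-MS/MS. Non-compartmental analysis; Vd calculated as AUMC0-∞ × dose divided by the square of AUC0-∞.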

[9] = Cmax in rat at 10 mg/kg, iv; assay type: ADME, organism-based; parameters: dose 10 mg/kg, route intravenous; settings: in vivo
Procedure, shortened: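 Rats (n=5) given 10 mg/kg IV via femoral vein catheter. Vehicle was 2% ethanol/saline or 30% DMSO/30% propylene glycol/20% PEG 3000/20% saline, depending on compound. Serial plasma sampled 0–48 h and assayed by LC-MS/MS after acetonitrile precipitation. Cmax read by visual inspection of the concentration–time curve.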

[10] = Drug excretion in rat urine; assay type: ADME; settings: read-out: Drug excretion

Row | Structure (SMILES) | MIC (Enterococcus faecalis) [µg/mL] | fraction unbound at 4 h, 10 µM [1] | Papp A→B at 2 h, 50 µM [2] [×10⁻⁶ cm/s] | Papp B→A at 2 h, 50 µM [3] [×10⁻⁶ cm/s] | half-life [4] [h] | half-life [5] [h] | fraction unbound at 4 h, 10 µM [6] | MIC (Bacillus subtilis) [µg/mL] | MIC (Bacillus anthracis) [µg/mL] | MIC (Streptococcus pyogenes) [µg/mL] | MIC (Staphylococcus aureus) [µg/mL] | solubility at 18 h [7] [µg/mL] | MIC (Streptococcus pneumoniae) [µg/mL] | MIC (Escherichia coli) [µg/mL] | Vd [8] [L/kg] | Cmax [9] [ng/mL] | dose excreted [10] [%]
1 | CN1CCN(c2ccc(C3CC(c4ccc([N+](=O)[O-])o4)=NO3)cn2)C(=O)C1 (stereo not given) | 100 (≈ 269 µM) | 0.402 | 36.6 | 33.3 | 0.35 | 4.24 | 0.511 | 25 (≈ 67.3 µM) | 25 (≈ 67.3 µM) | 50 (≈ 135 µM) | 12.5 (≈ 33.7 µM) | 28.9 (≈ 77.8 µM) | 50 (≈ 135 µM) | 50 (≈ 135 µM) |  |  | 
2 | CN1CCN(c2ccc(C3CC(c4ccc([N+](=O)[O-])o4)=NO3)cc2F)C(=O)C1 (stereo not given) | 100 (≈ 257 µM) | 0.172 | 27 | 38.6 | 0.62 | 4.81 | 0.391 |  | 25 (≈ 64.4 µM) | 50 (≈ 129 µM) | 6.25 (≈ 16.1 µM) | 29.2 (≈ 75.2 µM) | 50 (≈ 129 µM) | 200 (≈ 515 µM) |  |  | 
3 | O=C1COCCN1c1ccc(C2CC(c3ccc([N+](=O)[O-])o3)=NO2)cc1 (stereo not given) | > 200 | 0.34 | 12.6 | 56.5 | 1.4 | 10 | 0.357 | 6.25 (≈ 17.5 µM) | 25 (≈ 70 µM) | 100 (≈ 280 µM) | 6.25 (≈ 17.5 µM) | 25.9 (≈ 72.4 µM) | 200 (≈ 560 µM) | 25 (≈ 70 µM) |  |  | 
4 | O=C1COCCN1c1ccc(C2CC(c3ccc([N+](=O)[O-])o3)=NO2)cn1 (stereo not given) | > 200 | 0.411 | 8.61 | 45.7 | 1.01 | 1.52 | 0.398 | 12.5 (≈ 34.9 µM) | 25 (≈ 69.8 µM) |  | 12.5 (≈ 34.9 µM) | 21.9 (≈ 61.2 µM) | 50 (≈ 140 µM) | 25 (≈ 69.8 µM) |  |  | 
5 | O=C1COCCN1c1ccc(C2CC(c3ccc([N+](=O)[O-])o3)=NO2)cc1F (stereo not given) | 200 (≈ 533 µM) | 0.203 | 15.4 | 42.4 | 1.38 | 8.31 | 0.292 |  | 25 (≈ 66.6 µM) | 100 (≈ 266 µM) | 6.25 (≈ 16.7 µM) | 12.6 (≈ 33.5 µM) | 200 (≈ 533 µM) | > 200 |  |  | 
6 | CC(=O)NC[C@H]1CN(c2ccc(N3CCOCC3)c(F)c2)C(=O)O1 [LINEZOLID] |  |  |  |  |  |  |  |  |  |  |  |  |  |  | 0.72 | 15000 | 73
